# Experimental data collected from several papers.
# Protocols differ between the studies behind these lines.
# Target: cAMP-dependent protein kinase catalytic subunit alpha (PRKACA, Homo sapiens, UniProt P17612)
SMILES,assay,setting,quantity,value
O=C(NS(=O)(=O)c1ccc(NCC2CCOCC2)c([N+](=O)[O-])c1)c1ccc(N2CCN(Cc3ccc(C(F)(F)F)cc3-c3ccc(Cl)cc3)CC2)cc1Oc1cnc2[nH]ccc2c1,"cell-free assay, competition with immobilised ligand",1 µM,remaining binding,76%
Cn1c2c(Cl)c(Cl)ccc2c2cc[nH]c(=O)c21,"thermal stability, DSF",10 µM,ΔTm,0.8 °C
Cc1ccc(Nc2nccc(N(C)c3ccc4c(C)n(C)nc4c3)n2)cc1S(N)(=O)=O,"enzyme activity, inhibitor",10 µM,inhibition,19%
NS(=O)(=O)c1cc(NC(=O)Cc2ccccc2)ccc1Oc1cccc(Cl)c1,"cell-free assay, competition with immobilised ligand",1 µM,remaining binding,94%
Cc1ccc(-n2nc(C(C)(C)C)cc2NC(=O)Nc2ccc(OCCN3CCOCC3)c3ccccc23)cc1,"enzyme activity, inhibitor",10 µM,inhibition,6%
CN(C)C1CCN(CC#Cc2nn(C3CCCC3)c3nc(NCc4ccccc4)ncc23)C1 (stereo not drawn),"enzyme activity, inhibitor, FRET",0.1 µM,inhibition,3%
COc1cc(/C=C/C(=O)CC(=O)/C=C/c2ccc(O)c(OC)c2)ccc1O,"enzyme activity, inhibitor",1 µM,activity vs control,94%
COc1ccnn2ncc(-c3ccnc(N(C)C)n3)c12,cell-free assay,1 µM,remaining signal,100%
CC1=C(C#N)C(c2ccc3c(c2)c(NC(=O)c2ccccc2C)nn3C)C(C#N)=C(C)N1,"cell-free assay, competition with immobilised ligand",1 µM,remaining binding,77%
Oc1cccc(-c2nc(N3CCOCC3)c3oc4ncccc4c3n2)c1,"enzyme activity, inhibitor",10 µM,remaining activity,100%
Cn1cnc(Br)c1C1=CN(c2ncnc3[nH]cnc23)CCS1,"enzyme activity, inhibitor, radiometric",2 µM,inhibition,90.2%
CCOc1cc(-c2nncn2C)ccc1Nc1ncc2cc(C)nc(NCC(C)(C)C)c2n1,"enzyme activity, inhibitor, FRET",1 µM,inhibition,< 15%
CC(C)(O)[C@H]1CC[C@H](Nc2ccc3ncc(-c4cccc(C(F)(F)F)c4)n3n2)CC1,"enzyme activity, inhibitor",1 µM,remaining activity,99.4%
Cc1cnn2ncc(-c3ccnc(N(C)C)n3)c2c1,cell-free assay,1 µM,remaining signal,100%
O=C1NC(=O)c2cc(Nc3ccc(F)cc3)c(Nc3ccc(F)cc3)cc21,"cell-free assay, inhibitor",0.5 µM,remaining signal,94.5%
O=C(Nc1cnn(-c2csc(C(=O)NC3COC3)c2)c1)Nc1c(F)cccc1Cl,"enzyme activity, inhibitor",5 µM,remaining activity,108%
Cn1c2c(Cl)c(Cl)ccc2c2cn[nH]c(=O)c21,"thermal stability, DSF",10 µM,ΔTm,0.6 °C
O=C(CSc1nc2nccnc2c(=O)n1CCc1ccccc1)Nc1nccs1,"enzyme activity, inhibitor",10 µM,inhibition,6%
COc1cc(Nc2cnc(C#N)c(O[C@H](C)CN(C)C)n2)ncc1-c1cnn(C)c1,"enzyme activity, inhibitor, radiometric",10 µM,remaining activity,78%
FC(F)c1nc2ccccc2n1-c1nc(N2CCOCC2)nc(N2CCOCC2)n1,"enzyme activity, inhibitor",10 µM,remaining activity,76%
Cn1c2c(c3ccc(Cl)c(Cl)c31)C(C#N)C1(CCCC1)NC2=O (stereo not drawn),"thermal stability, DSF",10 µM,ΔTm,-0.6 °C
C=CC(=O)Nc1cc(Nc2nccc(Nc3cc(Cl)c(F)cc3C(C)(C)O)n2)c(OC)cc1N1CC[C@@H](N(C)C)C1,"enzyme activity, inhibitor",1 µM,inhibition,7%
Cn1c2c(c3ccc(Cl)c(Cl)c31)C(C#N)C1(CCNCC1)NC2=O (racemic),"thermal stability, DSF",10 µM,ΔTm,3.3 °C
Cc1cc(NC(=O)c2cccc3cc(-c4cccc5[nH]nc(N)c45)ccc23)ccc1F,"enzyme activity, inhibitor",0.1 µM,activity vs control,100%
COc1cc2ncnc(Nc3ccc(Oc4ccccc4)c(C)c3C)c2cc1OC,"enzyme activity, inhibitor",1 µM,inhibition,4%
CCOC(=O)c1cc2cc(-c3cc(C(=O)NCc4ccc(C(=O)O)cc4)nn3C)ccc2[nH]1,"cell-free assay, competition with immobilised ligand",0.1 µM,remaining binding,85%
Cc1ccc(C(=O)Nc2ccc(CN3CCN(C)CC3)c(C(F)(F)F)c2)cc1C#Cc1cnc2cccnn12,"enzyme activity, inhibitor",23.5 nM,remaining activity,53%
CC1=C(C#N)[C@@H](c2ccc3[nH]nc(C)c3c2)C(C#N)=C(c2ccc(Cl)cc2)N1,"cell-free assay, competition with immobilised ligand",1 µM,remaining binding,96.7%
CCN(CC)c1ccc(C2=NNC(=O)CC2C)cc1[N+](=O)[O-] (stereo not drawn),"enzyme activity, inhibitor",10 µM,remaining activity,100%
Nc1nc(Nc2ccccc2)sc1C(=O)c1c(F)cccc1F,"enzyme activity, inhibitor",10 µM,remaining activity,90%
CN(C)CCCn1cc(C2=C(c3c[nH]c4ccccc34)C(=O)NC2=O)c2ccccc21,cell-free assay,0.5 µM,remaining signal,72%
FC(F)(F)Oc1cccc(-c2cnc3ccc(-c4ccncc4)nn23)c1,"enzyme activity, inhibitor, radiometric",1 µM,activity vs control,95%
CS(=O)(=O)N1CCCC(NC(=O)[C@H](CCC2CCCCC2)NC(=O)c2ccc(CNC(=O)c3cnc4ccccn34)cc2)C1 (stereo partly drawn),"cell-free assay, competition with immobilised ligand",0.1 µM,remaining binding,100%
C[C@@H](N)[C@H]1CC[C@H](C(=O)Nc2ccncc2)CC1,"cell-free assay, inhibitor",0.5 µM,remaining signal,97.8%
CC(C)(C)c1nc2c(s1)c1nc(N)ncc1c1ccc(NS(=O)(=O)c3c(F)cccc3F)c(F)c12,"enzyme activity, inhibitor, radiometric",1 µM,remaining activity,104%
CN(C)c1ncnc(-c2ccc3nc(Nc4cc(CN5CCN(C(=O)CC(F)(F)F)CC5)ccn4)[nH]c3c2)c1Cl,"cell-free assay, competition with immobilised ligand",1 µM,remaining binding,100%
CCN(CC)CCNC(=O)c1c(C)[nH]c(/C=C2\C(=O)Nc3ccc(F)cc32)c1C,"enzyme activity, inhibitor",10 µM,inhibition,59%
CC1(C)NC(=O)c2[nH]c3c(Cl)c(Cl)ccc3c2C1C#N (stereo not drawn),"thermal stability, DSF",10 µM,ΔTm,1 °C
Nc1nc(NC2CCCCC2)sc1C(=O)c1ccccc1,"enzyme activity, inhibitor",10 µM,remaining activity,97%
CNCc1ccccc1-c1csc([C@@H](C)Nc2nc(C)nc3cc(OC)c(OC)cc23)c1,"cell-free assay, competition with immobilised ligand",1 µM,remaining binding,100%
Cc1ccc(C(=O)NCc2ccsc2)cc1C#Cc1cn(C(C)C)c2ncnc(N)c12,"enzyme activity, inhibitor",1 µM,activity vs control,103%
O=C(Nc1cnn(-c2csc(C(=O)NC3COC3)c2)c1)Nc1ccccc1Cl,"enzyme activity, inhibitor",5 µM,remaining activity,99.8%
